The source of these data is ChEMBL document CHEMBL1124253, “(8 beta)-Ergoline-8-carboxylic acid cycloalkyl esters as serotonin antagonists: structure-activity study” (J Med Chem, 1988).

Sequence of Serotonin 2 (5-HT2) receptor (Rattus norvegicus) (P08909 whole entry, looked up): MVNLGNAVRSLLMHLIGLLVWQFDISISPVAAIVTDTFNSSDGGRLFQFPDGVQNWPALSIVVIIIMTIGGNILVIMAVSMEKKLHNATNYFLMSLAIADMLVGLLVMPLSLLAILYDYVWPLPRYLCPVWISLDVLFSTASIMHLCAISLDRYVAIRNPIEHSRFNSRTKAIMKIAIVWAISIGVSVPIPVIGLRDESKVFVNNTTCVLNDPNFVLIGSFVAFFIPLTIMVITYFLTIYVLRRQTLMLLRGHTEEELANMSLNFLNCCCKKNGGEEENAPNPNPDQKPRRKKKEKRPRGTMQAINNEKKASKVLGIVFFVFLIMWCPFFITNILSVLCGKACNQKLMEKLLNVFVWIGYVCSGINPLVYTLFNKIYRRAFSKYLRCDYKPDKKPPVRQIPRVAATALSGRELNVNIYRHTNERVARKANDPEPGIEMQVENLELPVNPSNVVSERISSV
Sequence of Serotonin 2 (5-HT2) receptor (Rattus norvegicus) (P14842 whole entry, looked up): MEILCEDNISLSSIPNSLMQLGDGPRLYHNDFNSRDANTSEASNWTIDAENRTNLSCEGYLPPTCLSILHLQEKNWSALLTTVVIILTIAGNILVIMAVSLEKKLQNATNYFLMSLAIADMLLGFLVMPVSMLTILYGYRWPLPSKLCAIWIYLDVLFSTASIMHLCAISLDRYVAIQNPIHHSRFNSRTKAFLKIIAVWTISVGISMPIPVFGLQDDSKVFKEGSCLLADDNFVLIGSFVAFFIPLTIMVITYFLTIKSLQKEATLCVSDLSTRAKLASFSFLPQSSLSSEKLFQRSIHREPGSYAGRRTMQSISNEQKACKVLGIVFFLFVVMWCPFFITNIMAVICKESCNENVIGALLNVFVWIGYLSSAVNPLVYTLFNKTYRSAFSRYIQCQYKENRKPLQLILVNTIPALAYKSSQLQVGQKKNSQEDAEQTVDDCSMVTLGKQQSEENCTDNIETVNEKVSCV
Sequence of Serotonin 2 (5-HT2) receptor (Rattus norvegicus) (P30994 whole entry, looked up): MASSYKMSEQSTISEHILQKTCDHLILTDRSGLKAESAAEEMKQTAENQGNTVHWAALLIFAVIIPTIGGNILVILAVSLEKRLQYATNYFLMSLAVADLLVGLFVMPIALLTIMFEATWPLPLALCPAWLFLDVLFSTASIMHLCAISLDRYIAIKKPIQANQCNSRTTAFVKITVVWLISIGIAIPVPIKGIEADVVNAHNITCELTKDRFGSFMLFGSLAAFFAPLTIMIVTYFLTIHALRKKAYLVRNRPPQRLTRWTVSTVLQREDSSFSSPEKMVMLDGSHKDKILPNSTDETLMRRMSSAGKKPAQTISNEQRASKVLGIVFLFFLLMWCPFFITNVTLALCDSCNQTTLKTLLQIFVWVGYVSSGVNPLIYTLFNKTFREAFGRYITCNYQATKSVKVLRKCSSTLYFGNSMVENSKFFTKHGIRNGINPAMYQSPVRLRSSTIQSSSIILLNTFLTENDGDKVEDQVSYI

The assay addresses Serotonin 2 (5-HT2) receptor (Rattus norvegicus) (UniProt P30994+P08909+P14842). Nature of the assay: Binding affinity to the 5-hydroxytryptamine 2 receptor assayed by antagonism of serotonin-induced contractions in the rat jugular vein. Summed up: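 Jugular vein rings mounted in organ baths of modified Krebs solution and equilibrated 1–2 h. Control cumulative serotonin contraction curves were run, then tissues were incubated 1 h with antagonist and serotonin curves were repeated. For each antagonist concentration, K_B = [B]/(dose ratio − 1), where dose ratio = agonist ED50 with antagonist / control ED50. Values reported as −log K_B.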
Turning to `CC(C)n1cc2c3c(cccc31)C1C[C@@H](C(=O)OC3CCCCC3)CNC1C2` (some centres not stated), the -Log KB is below 6.
For `CC(C)n1cc2c3c(cccc31)C1C[C@@H](C(=O)OC3CCCCC3O)CN(C)C1C2` (some centres not stated) the value was 9.47.
In turn, `CC(C)n1cc2c3c(cccc31)C1C[C@@H](C(=O)O[C@H]3CC[C@@H](C)CC3)CN(C)C1C2` (some centres not stated) showed a -Log KB of 7.69.
Take `CC(C)n1cc2c3c(cccc31)C1C[C@@H](C(=O)O[C@H]3CC[C@H](C)CC3)CN(C)C1C2` (some centres not stated): the -Log KB was 7.21.
Next, `CCC(CC)n1cc2c3c(cccc31)C1C[C@@H](C(=O)OC3CCCCC3)CN(C)C1C2` (some centres not stated): 7.31; `CN1C[C@H](C(=O)OC2CCCCC2)CC2c3cccc4[nH]cc(c34)CC21` (some centres not stated): 8.05.
Next, `CC1CCCC(C)C1OC(=O)[C@@H]1CC2c3cccc4c3c(cn4C(C)C)CC2N(C)C1` (some centres not stated): 7.32; `CN1C[C@H](C(=O)OC2CCCCC2)CC2c3cccc4c3c(cn4Cc3ccccc3)CC21` (some centres not stated): 6.52; `CC(C)n1cc2c3c(cccc31)C1C[C@@H](C(=O)OC3CCC(=O)CC3)CN(C)C1C2` (some centres not stated): 10.
For `CC(C)N1C[C@H](C(=O)OC2CCCCC2)CC2c3cccc4c3c(cn4C(C)C)CC21` (some centres not stated), the -Log KB was determined as 6.42.
Next, `CC(C)n1cc2c3c(cccc31)C1C[C@@H](C(=O)OC3CCOCC3)CN(C)C1C2` (some centres not stated): 9.86; `CC(C)n1cc2c3c(cccc31)C1C[C@@H](C(=O)OC3CCCCC3=O)CN(C)C1C2` (some centres not stated): 9.31; `CC(C)n1cc2c3c(cccc31)C1C[C@@H](C(=O)OC3CCCCCC3)CN(C)C1C2` (some centres not stated): 7.73.
Next, `CC(C)n1cc2c3c(cccc31)C1C[C@@H](C(=O)OC3CCCCC3)CN(C)C1C2` (some centres not stated): 8.67; `CC(C)n1cc2c3c(cccc31)C1C[C@@H](C(=O)OC3CCC3)CN(C)C1C2` (some centres not stated): 8.22.
For `CC(O)C(C)OC(=O)[C@@H]1CC2c3cccc4c3c(cn4C(C)C)CC2N(C)C1` (some centres not stated) the value was 10.3.
`CC(C)n1cc2c3c(cccc31)C1C[C@@H](C(=O)OC3CCCC3)CN(C)C1C2` (some centres not stated) yielded a -Log KB of 8.91.
For `CCCCN1C[C@H](C(=O)OC2CCCCC2)CC2c3cccc4c3c(cn4C(C)C)CC21` (some centres not stated) the value was 7.4; for `CC(C)n1cc2c3c(cccc31)C1C[C@@H](C(=O)OC3CCC(O)CC3)CN(C)C1C2` (some centres not stated), 10.2; for `CCCN1C[C@H](C(=O)OC2CCCCC2)CC2c3cccc4c3c(cn4C(C)C)CC21` (some centres not stated), 7.07.
Next, `CN1C[C@H](C(=O)OC2CCCCC2)CC2c3cccc4c3c(cn4C)CC21` (some centres not stated): 8.12.
Turning to `CCN1C[C@H](C(=O)OC2CCCCC2)CC2c3cccc4c3c(cn4C(C)C)CC21` (some centres not stated), the -Log KB was 7.81.
